Published values gathered from unrelated publications.
Each line is one published result; the experiments were not run side by side.
Observed: cell growth or viability

CO[C@]12C[C@@H](COC(=O)c3cncc(Br)c3)CN(C)[C@@H]1Cc1cn(C)c3cccc2c13
IC50 (SUNE1; MTT; 48 h): 12200 nM

C=CC(=O)NC1CCN(c2ncc3ncnc(Nc4ccc(Oc5ccc6c(c5)ncn6C)c(C)c4)c3n2)CC1
EC50 (Daoy): 74.4 nM

Cc1c(C(=O)O)ccc2c3n(nc12)[C@@H]1[C@H](C3)N(CC2CC2)[C@@]2(C(=O)Nc3cc(Cl)ccc32)[C@H]1c1cccc(Cl)c1F
GI50 (UACC-812; resazurin): 27 nM

COc1cc2nc(N3CCN(C(=O)c4ccco4)CC3)nc(N)c2cc1OC
IC50 (SUNE1; MTT; 48 h): 27400 nM

CC(C)c1ccccc1[C@@H]1CCCN1C1CC2(CCN(c3ccc(C(=O)NS(=O)(=O)c4ccc(NC[C@H]5CC[C@](C)(O)CC5)c([N+](=O)[O-])c4)c(Oc4cnc5[nH]ccc5c4)c3)CC2)C1
IC50 (OCI-Ly10; ATP luminescence; 48 h): 2.6 nM

O=C(Nc1cnn2ccc(N3CCC[C@@H]3c3cc(F)ccc3F)nc12)N1CC[C@H](O)C1
IC50 (KM12; ATP luminescence; 72 h): 10 nM

CC1(C)CCC(CN2CCN(c3ccc(C(=O)NS(=O)(=O)c4ccc(NCC5CCOCC5)c([N+](=O)[O-])c4)c(Oc4cnc5[nH]ccc5c4)c3)CC2)=C(c2ccc(Cl)cc2)C1
IC50 (OCI-Ly10; ATP luminescence; 48 h): 19 nM

O=C(NO)c1ccc(CNc2nc3cccc(-c4ccc5c(c4)OCO5)n3n2)cc1
GI50 (KM12; SRB): 560 nM
